Measured values taken from article PMC9099118 (Clinical and Translational Science, 2022).

Key:
[1] = Phase I safety: laboratory tests; assay type: in vivo, human
Method in brief: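 Healthy volunteers in single- and multiple-ascending inhaled-dose cohorts, randomized against placebo and blinded to investigator and subject. All dosed subjects were analysed. Change from baseline was assessed in vital signs, 12-lead ECG, spirometry and laboratory tests. Lab monitoring for JAK-related toxicity covered reticulocyte counts, lymphocyte subsets and fasting lipids.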

[2] = Phase I safety: adverse events, Part A; assay type: in vivo, human; details: for Related AE / Total number of participants with at least one AE / Upper respiratory tract infection / Cough / Headache: n (%)
[3] = Part B MAD, 15 mg b.i.d. (n = 6)

CN(CCC#N)C1CCN(C(=O)Cn2cc(NC(=O)c3cnn4cccnc34)c(-c3cc(Cl)ccc3OC(F)F)n2)CC1 [GDC‐0214]
changes in laboratory parameters, ECGs, or vital signs ([1]; Parts A and B): no clinically relevant changes | changes in CD4T cells, CD8T cells, or B cells ([1]; compared to placebo, GDC-0214-treated cohorts): no significant changes | changes from baseline in levels of NK cells, reticulocytes, or low-density lipoprotein cholesterol ([1]; indicators of systemic effects of JAK1 inhibition): no significant changes | AE leading to withdrawal from treatment ([2]; Part A SAD, 0.15 mg (n = 3)): 0 | Serious AE ([2]; Part A SAD, 0.15 mg (n = 3)): 0 | Total number of AEs ([2]; Part A SAD, 0.15 mg (n = 3)): 1 | Total number of deaths ([2]; Part A SAD, 0.15 mg (n = 3)): 0 | Total number of participants withdrawn from study due to an AE ([2]; Part A SAD, 0.15 mg (n = 3)): 0 | Related AE ([2]; Part A SAD, 0.15 mg (n = 3)): 0 | Total number of participants with at least one AE ([2]; Part A SAD, 0.15 mg (n = 3)): 1 (33.3%) | Upper respiratory tract infection ([2]; Part A SAD, 0.15 mg (n = 3)): 0 | AE leading to withdrawal from treatment ([2]; Part A SAD, 0.5 mg (n = 3)): 0 | Serious AE ([2]; Part A SAD, 0.5 mg (n = 3)): 0 | Total number of AEs ([2]; Part A SAD, 0.5 mg (n = 3)): 3 | Total number of deaths ([2]; Part A SAD, 0.5 mg (n = 3)): 0 | Total number of participants withdrawn from study due to an AE ([2]; Part A SAD, 0.5 mg (n = 3)): 0 | Related AE ([2]; Part A SAD, 0.5 mg (n = 3)): 0 | Total number of participants with at least one AE ([2]; Part A SAD, 0.5 mg (n = 3)): 2 (66.7%) | Upper respiratory tract infection ([2]; Part A SAD, 0.5 mg (n = 3)): 0 | AE leading to withdrawal from treatment ([2]; Part A SAD, 1.5 mg (n = 6)): 0 | Serious AE ([2]; Part A SAD, 1.5 mg (n = 6)): 0 | Total number of AEs ([2]; Part A SAD, 1.5 mg (n = 6)): 5 | Total number of deaths ([2]; Part A SAD, 1.5 mg (n = 6)): 0 | Total number of participants withdrawn from study due to an AE ([2]; Part A SAD, 1.5 mg (n = 6)): 0 | Related AE ([2]; Part A SAD, 1.5 mg (n = 6)): 1 (16.7%) | Total number of participants with at least one AE ([2]; Part A SAD, 1.5 mg (n = 6)): 3 (50.0%) | AE leading to withdrawal from treatment ([2]; Part A SAD, 5 mg (n = 6)): 0 | Serious AE ([2]; Part A SAD, 5 mg (n = 6)): 0 | Total number of AEs ([2]; Part A SAD, 5 mg (n = 6)): 2 | Total number of deaths ([2]; Part A SAD, 5 mg (n = 6)): 0 | Total number of participants withdrawn from study due to an AE ([2]; Part A SAD, 5 mg (n = 6)): 0 | Related AE ([2]; Part A SAD, 5 mg (n = 6)): 0 | Total number of participants with at least one AE ([2]; Part A SAD, 5 mg (n = 6)): 2 (33.3%) | Upper respiratory tract infection ([2]; Part A SAD, 5 mg (n = 6)): 0 | AE leading to withdrawal from treatment ([2]; Part A SAD, 15 mg (n = 6)): 0 | Serious AE ([2]; Part A SAD, 15 mg (n = 6)): 0 | Total number of AEs ([2]; Part A SAD, 15 mg (n = 6)): 4 | Total number of deaths ([2]; Part A SAD, 15 mg (n = 6)): 0 | Total number of participants withdrawn from study due to an AE ([2]; Part A SAD, 15 mg (n = 6)): 0 | Related AE ([2]; Part A SAD, 15 mg (n = 6)): 1 (16.7%) | Total number of participants with at least one AE ([2]; Part A SAD, 15 mg (n = 6)): 4 (66.7%) | Upper respiratory tract infection ([2]; Part A SAD, 15 mg (n = 6)): 0 | Total number of participants with at least one AE ([2]; Part B MAD, 1 mg q.d. 14 days (n = 6)): 6 (100%) | AE leading to withdrawal from treatment ([2]; Part B MAD, 1 mg q.d. (n = 6)): 0 | Related serious AE ([2]; Part B MAD, 1 mg q.d. (n = 6)): 0 | Serious AE ([2]; Part B MAD, 1 mg q.d. (n = 6)): 0 | Total number of AEs ([2]; Part B MAD, 1 mg q.d. (n = 6)): 6 | Total number of deaths ([2]; Part B MAD, 1 mg q.d. (n = 6)): 0 | Total number of participants withdrawn from study due to an AE ([2]; Part B MAD, 1 mg q.d. (n = 6)): 0 | Cough ([2]; Part B MAD, 1 mg q.d. (n = 6)): 0 | Headache ([2]; Part B MAD, 1 mg q.d. (n = 6)): 1 (16.7%) | Related AE ([2]; Part B MAD, 1 mg q.d. (n = 6)): 0 | Upper respiratory tract infection ([2]; Part B MAD, 1 mg q.d. (n = 6)): 2 (33.3%) | Total number of participants with at least one AE ([2]; Part B MAD, 3 mg q.d. 14 days (n = 6)): 4 (66.7%) | AE leading to withdrawal from treatment ([2]; Part B MAD, 3 mg q.d. (n = 6)): 0 | Related serious AE ([2]; Part B MAD, 3 mg q.d. (n = 6)): 0 | Serious AE ([2]; Part B MAD, 3 mg q.d. (n = 6)): 0 | Total number of AEs ([2]; Part B MAD, 3 mg q.d. (n = 6)): 11 | Total number of deaths ([2]; Part B MAD, 3 mg q.d. (n = 6)): 0 | Total number of participants withdrawn from study due to an AE ([2]; Part B MAD, 3 mg q.d. (n = 6)): 0 | Cough ([2]; Part B MAD, 3 mg q.d. (n = 6)): 1 (16.7%) | Headache ([2]; Part B MAD, 3 mg q.d. (n = 6)): 2 (33.3%) | Related AE ([2]; Part B MAD, 3 mg q.d. (n = 6)): 1 (16.7%) | Upper respiratory tract infection ([2]; Part B MAD, 3 mg q.d. (n = 6)): 3 (50.0%) | Total number of participants with at least one AE ([2]; Part B MAD, 10 mg q.d. 14 days (n = 6)): 6 (100%) | AE leading to withdrawal from treatment ([2]; Part B MAD, 10 mg q.d. (n = 6)): 0 | Related serious AE ([2]; Part B MAD, 10 mg q.d. (n = 6)): 0 | Serious AE ([2]; Part B MAD, 10 mg q.d. (n = 6)): 0 | Total number of AEs ([2]; Part B MAD, 10 mg q.d. (n = 6)): 13 | Total number of deaths ([2]; Part B MAD, 10 mg q.d. (n = 6)): 0 | Total number of participants withdrawn from study due to an AE ([2]; Part B MAD, 10 mg q.d. (n = 6)): 0 | Cough ([2]; Part B MAD, 10 mg q.d. (n = 6)): 0 | Headache ([2]; Part B MAD, 10 mg q.d. (n = 6)): 0 | Related AE ([2]; Part B MAD, 10 mg q.d. (n = 6)): 0 | Upper respiratory tract infection ([2]; Part B MAD, 10 mg q.d. (n = 6)): 2 (33.3%) | Total number of participants with at least one AE ([2]; Part B MAD, 15 mg b.i.d. 14 days (n = 6)): 4 (66.7%) | AE leading to withdrawal from treatment [2, 3]: 0 | Related serious AE [2, 3]: 0 | Serious AE [2, 3]: 0 | Total number of AEs [2, 3]: 8 | Total number of deaths [2, 3]: 0 | Total number of participants withdrawn from study due to an AE [2, 3]: 0 | Cough [2, 3]: 0 | Headache [2, 3]: 2 (33.3%) | Related AE [2, 3]: 0 | Upper respiratory tract infection [2, 3]: 0 | severity of adverse events ([2]; after single and multiple doses, all adverse events): mild or moderate | safety and tolerability ([2]; up to a single dose of 15 mg or multiple doses up to 15 mg b.i.d. for 14 days): safe and well tolerated
